The structures appear in SMILES notation. Some results are limits rather than exact numbers.

Data set [1] addresses Delta-type opioid receptor (Homo sapiens, UniProt P41143). As to the kind of experiment: Displacement of [3H]-DPN from recombinant human delta opioid receptor expressed in CHO-K1 cell membranes by radioligand binding assay. Summed up:
(§1)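 Membranes from CHO-K1 cells stably transfected with human recombinant μ or δ receptor, or guinea pig κ receptor; competition with [3H]-DPN radioligand; affinity reported as pKi.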

Data set [2] has as its target T1, Mu-type opioid receptor (Homo sapiens, UniProt P35372). Kind of data set: Displacement of [3H]-DPN from recombinant human mu opioid receptor expressed in CHO-K1 cell membranes by radioligand binding assay. Summed up: as §1
On the technique in general: In a radioligand displacement assay an active substance lowers the binding of a labelled ligand.

The target in data set [3] is T1, Mu-type opioid receptor. As to the kind of experiment: Antagonist activity at human recombinant mu opioid receptor expressed in CHO-K1 cell membranes assessed as intrinsic activity at 10 pM to 20 uM incubated for 30 mins in presence of Eu-GTP by DELFIA GTP binding assay relative to DAMGO.
A short description of data set [4]: Half life in rat liver microsomes at 3 uM. In kind it is ADME, Microsome. (In general: Liver microsomes are vesicles of endoplasmic reticulum, rich in cytochrome P450 enzymes.)
The nature of data set [5]: Half life in dog liver microsomes at 3 uM. In kind it is ADME, Canis lupus familiaris, Microsome.
A short description of data set [6]: Permeability coefficient, Kp in human Caco2 cells. In kind it is ADME, cell-based. The following applies: Caco-2, read-out: Kp. In general terms: Caco-2 monolayers are a common model of the intestinal barrier.
For data set [7], the target named is Kappa-type opioid receptor (Cavia porcellus, UniProt P41144). As to the kind of experiment: Displacement of [3H]-DPN from guinea pig kappa opioid receptor expressed in CHO-K1 cell membranes by radioligand binding assay. Summed up: as §1
Kappa-type opioid receptor, sequence (P41144 whole entry): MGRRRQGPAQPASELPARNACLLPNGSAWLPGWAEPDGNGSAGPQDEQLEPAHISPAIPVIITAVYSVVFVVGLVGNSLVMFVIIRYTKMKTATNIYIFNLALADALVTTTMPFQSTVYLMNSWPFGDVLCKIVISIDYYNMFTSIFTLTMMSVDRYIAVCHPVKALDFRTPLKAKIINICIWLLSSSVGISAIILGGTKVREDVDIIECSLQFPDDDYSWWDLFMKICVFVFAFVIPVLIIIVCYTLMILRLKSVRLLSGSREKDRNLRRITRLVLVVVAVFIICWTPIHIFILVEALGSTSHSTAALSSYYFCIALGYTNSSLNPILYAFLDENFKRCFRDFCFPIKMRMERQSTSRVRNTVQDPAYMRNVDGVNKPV
The nature of data set [8]: Half life in human liver microsomes at 3 uM. In kind it is ADME, Microsome.

T1 sequence (P35372 whole entry): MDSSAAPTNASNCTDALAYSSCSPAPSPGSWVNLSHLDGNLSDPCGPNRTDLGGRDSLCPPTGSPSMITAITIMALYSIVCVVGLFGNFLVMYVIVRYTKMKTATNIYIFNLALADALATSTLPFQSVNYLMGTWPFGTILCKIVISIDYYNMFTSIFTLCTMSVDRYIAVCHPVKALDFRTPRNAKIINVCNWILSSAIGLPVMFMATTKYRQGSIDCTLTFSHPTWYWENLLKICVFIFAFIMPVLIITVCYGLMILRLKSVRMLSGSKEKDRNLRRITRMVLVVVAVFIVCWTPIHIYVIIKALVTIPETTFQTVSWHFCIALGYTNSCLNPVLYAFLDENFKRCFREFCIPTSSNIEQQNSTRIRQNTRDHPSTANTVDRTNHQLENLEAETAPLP
Delta-type opioid receptor, sequence (P41143 whole entry): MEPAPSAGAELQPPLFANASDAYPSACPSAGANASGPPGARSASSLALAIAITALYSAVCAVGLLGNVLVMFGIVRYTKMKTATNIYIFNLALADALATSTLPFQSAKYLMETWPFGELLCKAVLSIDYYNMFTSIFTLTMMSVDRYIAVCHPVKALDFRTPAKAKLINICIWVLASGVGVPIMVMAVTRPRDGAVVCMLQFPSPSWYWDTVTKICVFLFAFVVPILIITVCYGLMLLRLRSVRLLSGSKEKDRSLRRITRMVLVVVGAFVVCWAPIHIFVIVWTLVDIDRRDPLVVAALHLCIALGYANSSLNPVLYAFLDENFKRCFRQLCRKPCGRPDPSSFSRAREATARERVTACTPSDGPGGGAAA

With `CCCCCCN(CCN1[C@@H]2CC[C@H]1C[C@@H](c1cccc(C(N)=O)c1)C2)C(=O)CO`, the figures for the inhibition constant Ki (in data set [1]; at Mu-type opioid receptor [2]; in data set [7]) were 63.1 nM, 0.794 nM and 3.16 nM, respectively. Further, the Intrinsic activity on Mu-type opioid receptor [3] is -9%. The half-life (usually the time needed for the level to fall by half in the phase considered) at 3 µM in data set [4] turned out to be 71 min; in data set [5], 11 min; in data set [8] it was 90 min. Besides, in data set [6], the Papp amounted to 45 ×10⁻⁶ cm/s.
Turning to `CN(C)S(=O)(=O)N(CCN1[C@@H]2CC[C@H]1C[C@@H](c1cccc(C(N)=O)c1)C2)CC1CCCCC1`, the Ki (commonly a dissociation constant, usually derived from enzyme kinetics or from competition with a known ligand) in data set [1] was 2 nM; on Mu-type opioid receptor [2], 0.2 nM; in data set [7], 0.2 nM. Also, the Intrinsic activity on Mu-type opioid receptor [3] is 0%. Further, the half-life at 3 µM worked out at 8 min in data set [4], 5 min in data set [5] and 9 min in data set [8].
`CCC(CC)CN(CCN1[C@@H]2CC[C@H]1C[C@@H](c1cccc(C(N)=O)c1)C2)C(=O)CO`: the results for the Ki (in data set [1]; on Mu-type opioid receptor [2]; in data set [7]) were 12.6 nM, 0.158 nM and 0.126 nM, respectively. Moreover, the Intrinsic activity on Mu-type opioid receptor [3] amounted to 9%. Moreover, the figures for the half-life at 3 µM in data set [4], in data set [5] and in data set [8] were 90 min, 75 min and 90 min, respectively. In data set [6], the Papp came out at 32 ×10⁻⁶ cm/s.
On to `CCC(CC)CN(CCCCCN1[C@@H]2CC[C@H]1C[C@@H](c1cccc(C(N)=O)c1)C2)C(=O)CO`, for which the values for the Ki (in data set [1]; on Mu-type opioid receptor [2]) were 20 nM and 0.631 nM, respectively. In addition, the Intrinsic activity on Mu-type opioid receptor [3] amounted to 1%. The figures for the half-life at 3 µM in data set [4], in data set [5] and in data set [8] were 28 min, 19 min and 12 min, respectively.
For the compound `C[C@H]1CN(CCCc2ccccc2)CC[C@@]1(C)c1cccc(O)c1`, the values for the Ki (in data set [1]; at Mu-type opioid receptor [2]; in data set [7]) were 1.26 nM, 0.1 nM and 0.794 nM, respectively. For the same compound, the Intrinsic activity at Mu-type opioid receptor [3] is -21%. In addition, in data set [4], the half-life at 3 µM was determined as 6 min.
As to `C[C@H]1CN(CCC(=O)O)CC[C@@]1(C)c1cccc(O)c1`, the Ki in data set [1] is 3160 nM; on Mu-type opioid receptor [2], 631 nM. Besides, on Mu-type opioid receptor [3], the Intrinsic activity came to 4%. Also, the half-life at 3 µM in data set [4] was > 90 min. Also, the Papp in data set [6] was < 1 ×10⁻⁶ cm/s.
For the compound `CCC(CC)CN(CCCCN1[C@@H]2CC[C@H]1C[C@@H](c1cccc(C(N)=O)c1)C2)C(=O)CO`, the Ki in data set [1] was 20 nM; at Mu-type opioid receptor [2], 0.631 nM. Further, the Intrinsic activity at Mu-type opioid receptor [3] was -1%. The half-life at 3 µM in data set [4] stood at 90 min; in data set [5], 90 min; in data set [8], 21 min.
For the compound `NC(=O)c1cccc([C@H]2C[C@H]3CC[C@@H](C2)N3CCN(CC2CCCCC2)C(=O)Cc2nnn[nH]2)c1`, the Ki in data set [1] was 3.16 nM; at Mu-type opioid receptor [2], 0.398 nM; in data set [7], 1.58 nM. The Intrinsic activity on Mu-type opioid receptor [3] turned out to be 0%. For the same compound, the half-life at 3 µM in data set [4], in data set [5] and in data set [8] was 90 min each time. The Papp in data set [6] was < 1 ×10⁻⁶ cm/s.
Turning to `NC(=O)c1cccc([C@H]2C[C@H]3CC[C@@H](C2)N3CCN(CC2CCOCC2)C(=O)CO)c1`, the Ki was 200 nM in data set [1], 12.6 nM on Mu-type opioid receptor [2] and 6.31 nM in data set [7]. Also, the Intrinsic activity on Mu-type opioid receptor [3] was determined as 0%. Besides, the half-life at 3 µM in data set [4], in data set [5] and in data set [8] was 90 min each time. In addition, the Papp in data set [6] is < 1 ×10⁻⁶ cm/s.
Turning to `CC(C)NC(=O)N(CCN1[C@@H]2CC[C@H]1C[C@@H](c1cccc(C(N)=O)c1)C2)CC1CCCCC1`, the Ki in data set [1] was 1.26 nM; at Mu-type opioid receptor [2], 0.2 nM; in data set [7], 0.158 nM. Further, the Intrinsic activity on Mu-type opioid receptor [3] amounted to 21%. Also, the half-life at 3 µM turned out to be 20 min in data set [4] and 14 min in data set [5]. For the same compound, in data set [6], the Papp was 36 ×10⁻⁶ cm/s.
As to `NC(=O)c1cccc([C@H]2C[C@H]3CC[C@@H](C2)N3CCN(Cc2ccccc2)C(=O)CO)c1`, the Ki is 5.01 nM in data set [1] and 0.2 nM in data set [7]. In addition, the Intrinsic activity at Mu-type opioid receptor [3] was -3%. The results for the half-life at 3 µM in data set [4], in data set [5] and in data set [8] were 85 min, 90 min and 90 min, respectively. Also, the Papp in data set [6] amounted to 21 ×10⁻⁶ cm/s.
With `CCC(CC)CN(CCCN1[C@@H]2CC[C@H]1C[C@@H](c1cccc(C(N)=O)c1)C2)C(=O)CO`, the Ki in data set [1] was 3.16 nM; in data set [7] it was 0.2 nM. Besides, the Intrinsic activity at Mu-type opioid receptor [3] worked out at 3%. Moreover, the results for the half-life at 3 µM in data set [4], in data set [5] and in data set [8] were 89 min, 90 min and 90 min, respectively. In addition, in data set [6], the Papp was 20 ×10⁻⁶ cm/s.
Regarding `NC(=O)c1cccc([C@H]2C[C@H]3CC[C@@H](C2)N3CCN(CC2CCCCC2)C(=O)c2ccco2)c1`, the values for the Ki (in data set [1]; on Mu-type opioid receptor [2]; in data set [7]) were 1.26 nM, 0.1 nM and 0.1 nM, respectively. On Mu-type opioid receptor [3], the Intrinsic activity amounted to 1%. Besides, the half-life at 3 µM worked out at 10 min in data set [4], 2 min in data set [5] and 17 min in data set [8].
Regarding `NC(=O)c1cccc([C@H]2C[C@H]3CC[C@@H](C2)N3CCN(CCc2ccccc2)C(=O)CO)c1`, in data set [1], the Ki was 20 nM. In addition, the half-life at 3 µM in data set [4] amounted to 34 min; in data set [5] it was 61 min; in data set [8] it was 90 min. Further, in data set [6], the Papp was 16 ×10⁻⁶ cm/s.
On to `CC(C)(C)C(=O)N(CCN1[C@@H]2CC[C@H]1C[C@@H](c1cccc(C(N)=O)c1)C2)CC1CCCCC1`, for which the Ki in data set [1] was 2 nM; at Mu-type opioid receptor [2], 0.126 nM; in data set [7], 0.158 nM. Also, on Mu-type opioid receptor [3], the Intrinsic activity is 3%. Besides, the values for the half-life at 3 µM in data set [4], in data set [5] and in data set [8] were 12 min, 2 min and 9 min, respectively.
In the case of `CS(=O)(=O)N(CCN1[C@@H]2CC[C@H]1C[C@@H](c1cccc(C(N)=O)c1)C2)CC1CCCCC1`, the Ki in data set [1] is 7.94 nM; at Mu-type opioid receptor [2] it was 0.251 nM; in data set [7] it was 0.794 nM. For the same compound, on Mu-type opioid receptor [3], the Intrinsic activity is 1%. Besides, the half-life at 3 µM in data set [4] stood at 13 min; in data set [5], 2 min; in data set [8], 19 min.
As to `CCC(CC)CN(CCCCCCN1[C@@H]2CC[C@H]1C[C@@H](c1cccc(C(N)=O)c1)C2)C(=O)CO`, the Ki is 25.1 nM in data set [1] and 1 nM at Mu-type opioid receptor [2]. In addition, on Mu-type opioid receptor [3], the Intrinsic activity is -2%. Besides, the results for the half-life at 3 µM in data set [4], in data set [5] and in data set [8] were 26 min, 9 min and 9 min, respectively.
As for `CC(=O)N(CCN1[C@@H]2CC[C@H]1C[C@@H](c1cccc(C(N)=O)c1)C2)CC1CCCCC1`, the figures for the Ki (in data set [1]; on Mu-type opioid receptor [2]; in data set [7]) were 1.58 nM, 0.1 nM and 0.126 nM, respectively. Further, the Intrinsic activity on Mu-type opioid receptor [3] is -1%. Further, the half-life at 3 µM in data set [4] is 74 min; in data set [5], 16 min; in data set [8], 63 min.
Regarding `COC(=O)N(CCN1[C@@H]2CC[C@H]1C[C@@H](c1cccc(C(N)=O)c1)C2)CC1CCCCC1`, the Ki is 2.51 nM in data set [1], 0.126 nM at Mu-type opioid receptor [2] and 0.2 nM in data set [7]. Besides, the Intrinsic activity at Mu-type opioid receptor [3] turned out to be 7%. The half-life at 3 µM turned out to be 2 min in data set [4], 2 min in data set [5] and 7 min in data set [8].

(Values after ChEMBL document CHEMBL4406921, “Discovery of Axelopran (TD-1211): A Peripherally Restricted μ-Opioid Receptor Antagonist” (ACS Med Chem Lett, 2019).)
